Reference: ChEMBL document CHEMBL2046297, “Synthesis and evaluation of substituted dibenzo[c,e]azepine-5-ones as P-glycoprotein-mediated multidrug resistance reversal agents” (Bioorg Med Chem Lett, 2012)
The source made the active and inactive calls. No cut-off for these calls is given here.

Assays:
[1] = target: ATP-dependent translocase ABCB1 (Homo sapiens, UniProt P08183); assay: Inhibition of P-glycoprotein-mediated rhodamine 123 uptake expressed in multidrug-resistant human K562/A02 cells assessed as fluorescence activity ratio at 10 uM after 72 hrs by flow cytometry relative to untreated control; format: cell-based; details: k562/a02, 72 h
Method in brief: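 Rh123 accumulation in P-gp-overexpressing K562/A02 cells with compound at 10 µM. FAR is the ratio of mean Rh123 fluorescence intensity in treated versus untreated cells. VRP served as positive control.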

[2] = Antiproliferative activity against multidrug-resistant human K562/A02 cells overexpressing p-glycoprotein after 72 hrs by MTS assay; format: functional, cell-based; details: K562/A02, 72 h
Method in brief: (§1)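 Growth inhibition of parental K562 and drug-resistant K562/A02 leukemia cells, measured by MTS after 72 h exposure. IC50 is the concentration giving a 50% drop in cell growth. Values are means of three experiments. ADR served as positive control.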

K562 [3] = assay: Antiproliferative activity against human K562 cells after 72 hrs by MTS assay; format: functional, cell-based; details: K562, 72 h; method in brief: as §1
K562/A02 [4] = assay: Inhibition of Pgp-mediated adriamycin efflux in multidrug-resistance human K562/A02 cells assessed as increase in intracellular accumulation of adriamycin after 60 mins by FACS flow cytometry; format: cell-based
Method in brief: (§2)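 K562/A02 cells were incubated with 0.5 µM Rh123 or 0.5 µM ADR, with or without 0.33, 3.3 or 10 µM compound, at 37 °C for 30 min. K562 cells received dye only. Cells were washed twice in PBS, resuspended in medium and left 60 min at 37 °C for efflux. Read-out was fluorescence microscopy or flow cytometry (ex/em 488/520 nm Rh123; 488/570 nm ADR). Vehicle was 0.1% DMSO.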

K562/A02 [5] = assay: Survival of human K562/A02 cells in presence of adriamycin at 2.5 uM after 72 hrs by MTS assay
K562 [6] = assay: Potentiation of adriamycin-induced cytotoxicity in human K562 cells after 72 hrs by MTS assay; format: functional, cell-based
Method in brief: (§3)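 Chemosensitization was tested by co-treating K562/A02 cells with 2 µM ADR or K562 cells with 0.04 µM ADR, plus compound at 2.5, 5 or 10 µM, for 72 h. Survival was read by MTS and compared with ADR alone. VRP served as positive control.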

K562/A02 [7] = assay: Survival of human K562/A02 cells in presence of adriamycin at 10 uM after 72 hrs by MTS assay
K562/A02 [8] = assay: Inhibition of Pgp-mediated rhodamine-123 efflux in multidrug-resistance human K562/A02 cells assessed as increase in intracellular accumulation of rhodamine-123 after 60 mins by fluorescence microscopic analysis; format: cell-based; method in brief: as §2
K562/A02 [9] = assay: Inhibition of Pgp-mediated multidrug-resistance in human K562/A02 cells assessed as potentiation of adriamycin-induced cytotoxicity after 72 hrs by MTS assay; format: cell-based; method in brief: as §3
K562/A02 [10] = assay: Survival of human K562/A02 cells in presence of adriamycin at 5 uM after 72 hrs by MTS assay

ATP-dependent translocase ABCB1, sequence (P08183 whole entry): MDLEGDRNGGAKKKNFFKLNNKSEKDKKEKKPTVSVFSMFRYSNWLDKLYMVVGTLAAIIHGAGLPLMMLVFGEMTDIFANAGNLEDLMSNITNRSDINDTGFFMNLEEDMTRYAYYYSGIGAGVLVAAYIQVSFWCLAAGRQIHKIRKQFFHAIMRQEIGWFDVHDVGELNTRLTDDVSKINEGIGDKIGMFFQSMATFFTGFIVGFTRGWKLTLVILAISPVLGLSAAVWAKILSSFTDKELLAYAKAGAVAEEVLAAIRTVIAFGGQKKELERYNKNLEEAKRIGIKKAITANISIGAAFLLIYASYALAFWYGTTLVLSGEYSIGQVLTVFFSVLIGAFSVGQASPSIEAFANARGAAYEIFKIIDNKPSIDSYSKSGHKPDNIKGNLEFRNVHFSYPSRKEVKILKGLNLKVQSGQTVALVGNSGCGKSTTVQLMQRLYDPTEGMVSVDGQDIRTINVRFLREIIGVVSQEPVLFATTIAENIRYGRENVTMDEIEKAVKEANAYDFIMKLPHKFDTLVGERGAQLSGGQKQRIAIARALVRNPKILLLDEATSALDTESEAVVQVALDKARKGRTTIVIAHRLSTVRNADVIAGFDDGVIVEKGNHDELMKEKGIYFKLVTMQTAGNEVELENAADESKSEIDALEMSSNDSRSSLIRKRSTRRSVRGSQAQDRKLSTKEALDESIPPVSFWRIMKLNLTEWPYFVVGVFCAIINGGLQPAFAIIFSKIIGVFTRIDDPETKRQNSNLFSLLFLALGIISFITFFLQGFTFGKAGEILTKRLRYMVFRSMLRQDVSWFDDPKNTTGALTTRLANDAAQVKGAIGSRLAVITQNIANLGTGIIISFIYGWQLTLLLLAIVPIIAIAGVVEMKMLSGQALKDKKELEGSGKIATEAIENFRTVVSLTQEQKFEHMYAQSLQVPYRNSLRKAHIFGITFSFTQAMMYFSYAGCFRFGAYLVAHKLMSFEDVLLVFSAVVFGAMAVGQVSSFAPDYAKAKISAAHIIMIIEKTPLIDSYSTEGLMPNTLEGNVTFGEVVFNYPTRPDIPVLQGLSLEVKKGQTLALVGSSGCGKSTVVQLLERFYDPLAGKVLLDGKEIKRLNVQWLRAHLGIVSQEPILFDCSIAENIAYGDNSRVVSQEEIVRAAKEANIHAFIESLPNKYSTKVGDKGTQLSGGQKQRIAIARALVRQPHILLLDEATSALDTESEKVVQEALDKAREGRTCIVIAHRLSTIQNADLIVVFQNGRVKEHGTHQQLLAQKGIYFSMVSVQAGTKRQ

| Ratio [1] | IC50 (K562 [3]) | SMILES | IC50 [2] | inhibition (K562/A02 [4]) | survival rate (K562/A02 [5]) | Activity (K562 [6]) | survival rate (K562/A02 [7]) | inhibition (K562/A02 [8]) | inhibition (K562/A02 [9]) | survival rate (K562/A02 [10]) |
| --- | --- | --- | --- | --- | --- | --- | --- | --- | --- | --- |
| 3.23 | > 100 µM | COc1cc2c(c3c1OCO3)-c1c(cc(OC)c3c1OCO3)C(=O)N(CCN1CCOCC1)C2 | > 100 µM |  |  |  |  |  |  |  |
| 2.84 | > 100 µM | CCCN(CCC)CCN1Cc2cc(OC)c3c(c2-c2c(cc(OC)c4c2OCO4)C1=O)OCO3 | > 100 µM |  |  |  |  |  |  |  |
| 1.44 | > 100 µM | COc1cc2c(c3c1OCO3)-c1c(cc(OC)c3c1OCO3)C(=O)N(CCN(C)C)C2 | > 100 µM |  |  |  |  |  |  |  |
| 1.65 | > 100 µM | COc1cc2c(c3c1OCO3)-c1c(cc(OC)c3c1OCO3)C(=O)N(CCN1CCCC1)C2 | > 100 µM |  |  |  |  |  |  |  |
| 3.46 | 90 µM | COc1cc2c(c3c1OCO3)-c1c(cc(OC)c3c1OCO3)C(=O)N(CCN1CCCCC1)C2 | 91.1 µM |  |  |  |  |  |  |  |
| 14.11 | 49.2 µM | COc1cc2c(c3c1OCO3)-c1c(cc(OC)c3c1OCO3)C(=O)N(CCN1CCN(Cc3ccccc3)CC1)C2 | 56.3 µM | Dose-dependent effect | 33.9% | inactive | 7.5% | Dose-dependent effect | Dose-dependent effect | 19.9% |
| 2.57 | 62.4 µM | CCN(CC)CCN1Cc2cc(OC)c3c(c2-c2c(cc(OC)c4c2OCO4)C1=O)OCO3 | 94.8 µM |  |  |  |  |  |  |  |
| 4.16 |  | COc1ccc(CCN(C)CCCC(C#N)(c2ccc(OC)c(OC)c2)C(C)C)cc1OC (configuration not stated) [VERAPAMIL] |  |  |  |  |  |  |  |  |
| 1.03 | > 100 µM | COc1cc2c(c3c1OCO3)-c1c(cc(OC)c3c1OCO3)C(=O)N(CCN1CCN(C)CC1)C2 | > 100 µM |  |  |  |  |  |  |  |
